Sampled rows, rich in hits. Any-hit rate of the full collection: about 2.9%.
HSP90 refold inh – HSP90 refolding inhibition in rabbit reticulocyte lysate; luciferase refolding luminescence, 3 h; inhibition, % at 5.6 µM; 0.91% of 290,000 active; AID 1789;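 active = inhibition above the screen-wide mean plus 3 SD, computed separately per campaign, cut at about 16% in these data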;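 note: 0% = DMSO wells and 100% = 60 µM geldanamycin wells; inhibitors lower the luminescence because luciferase stays unfolded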
SENP8 block-1 – blocks human SENP8 cleavage of Nedd8 substrate | Q96LD8 | recombinant SENP8, Nedd8 substrate fluorescence | inhibition, % at 20 µM | 0.64% of 360,000 active; in the data active = inhibition mostly above about 40%, no sharp cut-off; inactive = mostly below about 27%
SENP8 block-2 – inhibitors of human SENP8 protease | Q96LD8 | purified SENP8, Z-RLRGG-aminoluciferin cleavage, luminescence | inhibition, % at 10 µM | 1.2% of 330,000 active | AID 2540; in the data active = inhibition above about 50%
SENP6 inh – blocks the human protease SENP6. Q9GZR1. Recombinant SENP6 catalytic domain, aminoluciferin luminescence. inhibition, % at 10 µM. 1.8% of 330,000 active. AID 2599;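 active = inhibition above about 50% at the single tested dose, limit read from the data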;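 note: plate controls were DMSO wells with enzyme for no effect and DMSO wells lacking enzyme for full effect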
SENP1 inh – blocks the human SENP1 SUMO protease catalytic domain. Q9P0U3. AID 624204. inhibition, % at 10 µM. recombinant SENP1 catalytic domain, CyPet-SUMO1-YPet FRET cleavage. 0.21% of 360,000 active;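 active = inhibition at least 30% at 10 µM, raw YFP signal under a set limit, fluorescence ratio 0.5 to 1.5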;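 note: 0% = enzyme with DMSO and 100% = no enzyme wells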
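Material: hSENP1 catalytic domain, recombinant; medium: Tris pH 8 with BME, BSA, NP40 and catalase; compound: single concentration of 10 µM compound, 0.5% DMSO final; technique: FRET read of cyan and yellow fluorescence; timing: 50 min enzyme reaction, room temperature, light-protected; reagent: SFCypet-SUMO1-SFYpet substrate at 25 nM; control set: no-enzyme low, enzyme-DMSO high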
SENP7 inh – SENP7 protease inhibition | AID 434973 | inhibition, % at 5 µM | recombinant SENP7, Z-RLRGG-aminoluciferin luminescence, 40 min | Q9BQF6 | 1.5% of 330,000 active;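 active = inhibition above about 50% at the single test dose, limit read from the data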;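 note: plate controls were DMSO with enzyme for no effect and no enzyme buffer wells for full effect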
Target sequence (Q9BQF6 706-1050 limits assumed): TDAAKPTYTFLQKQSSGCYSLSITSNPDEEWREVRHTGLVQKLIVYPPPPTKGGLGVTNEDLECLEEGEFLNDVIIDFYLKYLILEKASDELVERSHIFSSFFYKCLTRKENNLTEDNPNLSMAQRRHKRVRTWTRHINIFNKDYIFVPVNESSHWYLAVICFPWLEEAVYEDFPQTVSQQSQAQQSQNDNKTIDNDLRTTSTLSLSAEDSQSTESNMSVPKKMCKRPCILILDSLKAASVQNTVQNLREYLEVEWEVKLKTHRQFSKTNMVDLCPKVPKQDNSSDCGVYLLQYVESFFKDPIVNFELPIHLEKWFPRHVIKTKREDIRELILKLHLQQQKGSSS
SENP8 conf – human SENP8 inhibition, confirmed. AID 488912. Recombinant SENP8, Z-RLRGG-aminoluciferin luminescence, 60 min. 40% of 6,200 active. shares compounds with SENP7 inh. inhibition, % at 12.5 µM;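 active = mean inhibition across replicates above about 50%, limit read from the data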
SENP6 conf – human SENP6 inhibition, confirmed; shares compounds with SENP7 inh; recombinant SENP6, Z-RLRGG-aminoluciferin luminescence; inhibition, % at 12.5 µM; 58% of 6,200 active
SENP7 conf – human SENP7 inhibition, confirmed; shares compounds with SENP7 inh; recombinant SENP7, Z-RLRGG-aminoluciferin luminescence, 40 min; inhibition, % at 12.5 µM; 69% of 6,200 active; AID 488917
Casp3 select – selectivity test for SENP inhibitors: human caspase-3 inhibition | shares compounds with SENP7 inh | purified caspase-3, Z-DEVD-aminoluciferin luminescence, 60 min | inhibition, % at 12.5 µM | 60% of 6,200 active;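 active = mean inhibition above about 50%, limit read from the data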;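 note: plate controls were enzyme with DMSO for no effect and wells without caspase-3 for full effect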
Target sequence (P42574 28-227 limits assumed): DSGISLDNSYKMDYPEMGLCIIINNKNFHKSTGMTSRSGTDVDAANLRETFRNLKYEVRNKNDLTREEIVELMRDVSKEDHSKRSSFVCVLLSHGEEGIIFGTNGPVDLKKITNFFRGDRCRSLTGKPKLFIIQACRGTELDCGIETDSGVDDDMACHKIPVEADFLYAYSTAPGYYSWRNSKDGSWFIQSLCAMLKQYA
SENP luc ctr – interferes with luciferase luminescence in SENP counter-screen | shares compounds with SENP7 inh | inhibition, % at 12.5 µM | 39% of 6,200 active | Pre-incubated SENP8/Z-RLRGG-aminoluciferin, luciferase luminescence interference | AID 488919;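 active = mean inhibition above about 50% when retested at one dose, limit read from the data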;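 note: plate controls were DMSO wells with completed reaction for no effect and substrate without enzyme for full effect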
* hit, by the source's call; x = no result given.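 Rule for the calls, unless noted: active = mean inhibition above about 50% in the one-dose retest (limit read from the data); inactive = the rest.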

SMILES	HSP90 refold inh	SENP8 block-1	SENP8 block-2	SENP6 inh	SENP1 inh	SENP7 inh	SENP8 conf	SENP6 conf	SENP7 conf	Casp3 select	SENP luc ctr
Cc1ccc2c(c1)Sc1c(ccc3ccccc13)N2	1.1	-76.2	56.3*	79.9*	-35.0	11.3	1.9	18.2	3.7	29.6	11.5
O=C(NCc1ccccc1)/C(=C\c1cccc([N+](=O)[O-])c1)NC(=O)c1ccco1	x	17.5	x	x	0.2	x	x	x	x	x	x
O=C1/C(=C/c2ccc([N+](=O)[O-])cc2)CCc2ccccc21	3.3	x	90.2*	94.8*	x	98.3*	1.2	80.6*	-9.0	39.5	36.7
Cc1cccc(/N=C/c2c(O)ccc3oc4c(c23)CCCC4)n1	-5.2	-16.0	5.6	6.6	4.1	1.9	x	x	x	x	x
CCC(=O)Nc1ccc2c(c1)C(=O)c1ccccc1C2=O	-2.2	18.3	7.6	15.9	2.7	37.9	x	x	x	x	x
CCC1(O)CC2CN(CCc3c([nH]c4ccccc34)C(C(=O)OC)(c3cc4c(cc3OC)N(C=O)C3C(O)(C(=O)OC)C(OC(C)=O)C5(CC)C=CCN6CCC43C65)C2)C1 (centres undefined)	x	27.9	x	x	9.0	x	x	x	x	x	x
O=C(Nc1cccnc1)c1cc(-c2ccccc2O)on1	11.9	9.8	88.4*	7.6	2.6	95.6*	72.8*	72.4*	98.8*	91.0*	89.3*
CCCCOc1ccc(C(=O)Nc2ccncc2)cc1	1.9	13.0	42.5	57.0*	-1.0	37.6	45.1	40.2	77.0*	52.2*	22.1
C/C(=N\Nc1ccc([N+](=O)[O-])cc1)c1ccco1	-7.3	-20.4	57.9*	74.3*	-20.2	69.8*	26.7	50.6*	83.5*	45.8	15.6
CSc1ccc(C(=O)/C=C/c2ccc(N)cc2)cc1	2.1	11.2	28.2	70.6*	-0.9	55.8*	82.9*	64.9*	87.4*	40.2	88.3*
C/C(=N/NC(=O)c1cccs1)c1c(C)[nH]n(-c2nc3ccccc3s2)c1=O	15.9	-372.3	92.8*	96.7*	-25.7	99.2*	90.3*	81.1*	93.8*	97.8*	66.5*
Cc1nn(-c2ccccc2)c(C)c1/C=N/Nc1nc2ccccc2[nH]1	6.8	-293.6	74.1*	38.8	-7.4	74.6*	84.3*	83.7*	94.0*	74.0*	83.2*
CCOC(=O)Cn1nc(C)n(-c2ccccc2)c1=O	-0.9	3.2	4.9	-11.3	-0.5	0.2	x	x	x	x	x
O=C(O)c1ccc(CCCc2ccccc2)cc1	x	9.0	x	x	2.3	x	x	x	x	x	x
CN(CC(=O)Nc1ccccc1Cl)C(=O)COC(=O)c1ccccc1[N+](=O)[O-]	x	2.9	-5.5	1.1	1.9	100.6*	-0.4	4.5	6.9	4.5	-1.8
CC(=O)NC(c1ccccc1)c1cccnc1 (centres undefined)	4.2	7.9	-2.0	-0.2	2.4	2.7	x	x	x	x	x
Clc1cccc(N/N=C/c2ccc(N3CCOCC3)cc2)c1	-1.2	-163.9	-17.3	-34.5	-12.6	-8.4	x	x	x	x	x
CCc1ccc(C(=O)C(C)OC(=O)c2nc3nc(C)cc(C)n3n2)cc1 (centres undefined)	x	5.2	-4.7	-7.6	-0.2	9.8	x	x	x	x	x
O=C(/C=C\c1ccccc1)Nc1nccs1	3.5	5.1	60.9*	83.5*	3.8	88.3*	59.0*	61.0*	94.9*	87.5*	19.4
CCc1ccc(C(=O)/C=C2\Sc3ccccc3NC2=O)cc1	5.5	15.3	32.3	70.0*	2.7	2.5	69.0*	68.0*	87.8*	61.1*	14.4
CCOC(=O)c1nn(-c2ccc(C)cc2)c(=O)c2c(N)scc12	0.7	13.8	3.0	21.6	0.1	8.3	x	x	x	x	x
COc1ccc2oc(=N)c(C(=O)Nc3ccccc3Cl)cc2c1	1.1	-255.9	-13.1	11.7	-105.7	61.0*	2.2	7.2	8.7	36.8	10.1
COc1cc(/C=N/NC(=O)c2nonc2C)ccc1O	-2.5	15.0	82.4*	66.9*	1.0	77.4*	89.2*	89.2*	98.1*	96.6*	89.3*
Cc1ccccc1/C(N)=N/OC(=O)c1cccs1	-8.3	5.5	32.6	74.1*	1.3	45.9	55.7*	55.3*	83.9*	80.3*	61.5*
CC(=Nc1ccccc1)c1sc2ccccc2c1O	-3.1	-75.9	80.3*	85.2*	-24.3	75.7*	88.3*	88.5*	98.5*	76.9*	75.7*
SMILES	HSP90 refold inh	SENP8 block-1	SENP8 block-2	SENP6 inh	SENP1 inh	SENP7 inh	SENP8 conf	SENP6 conf	SENP7 conf	Casp3 select	SENP luc ctr
O=C(CN1CCOCC1)NN=Cc1ccc([N+](=O)[O-])o1	x	25.5	x	x	-0.3	x	x	x	x	x	x
CCN(CC(=O)Nc1c(F)cccc1F)C(=O)c1ccc2c(c1)C(=O)N(c1ccccc1C)C2=O	x	28.7	x	x	2.0	x	x	x	x	x	x
O=c1nc(Nc2ccccc2)oc2ccccc12	-1.3	-3.5	1.4	16.0	0.0	46.9	x	x	x	x	x
O=C(Nc1ccc2c(c1)OCCO2)C(=O)c1c[nH]c2ccccc12	15.2	13.4	82.1*	86.8*	3.2	99.4*	78.8*	78.3*	101.2*	86.2*	92.0*
O=C(OCC(=O)N1CCC(c2ccccc2)=N1)c1ccc([N+](=O)[O-])s1	x	24.8	62.7*	55.7*	1.5	15.4	36.7	74.2*	26.5	9.0	7.1
COc1ccc2c(CC(=O)N3CCc4ccccc43)coc2c1	0.7	-2.9	71.7*	84.7*	-5.6	85.1*	81.0*	80.7*	93.2*	80.6*	61.4*
CN(C)C(CNC(=O)c1cc(S(=O)(=O)N(C)c2ccc(F)cc2)ccc1Cl)c1cccs1 (centres undefined)	x	2.4	x	x	2.4	x	x	x	x	x	x
O=C(CC(=O)Nc1ccccc1[N+](=O)[O-])Nc1ccccc1[N+](=O)[O-]	2.4	17.7	-3.4	-3.4	2.6	9.4	x	x	x	x	x
COc1cc(OC)cc(C(=O)OCC(=O)c2cc(C)n(CC3CCCO3)c2C)c1 (centres undefined)	x	0.2	47.9	68.0*	-0.4	21.7	57.4*	49.1	78.8*	52.8*	3.4
Cc1ccsc1/C=C/c1ccc2ccccc2n1	9.2	-22.0	27.2	48.2	-23.4	7.3	x	x	x	x	x
N/C(=N\OC(=O)c1ccco1)c1ccc(Cl)cc1	1.7	5.0	79.3*	93.5*	1.8	88.2*	23.2	11.7	29.8	37.8	30.0

Screening data from PubChem.
